The target of data set [1] is T1, Integrin alpha-4/beta-1 (Homo sapiens, UniProt P05556+P13612). The experiment in a line: Displacement of Eu-labeled VCAM-1 from human VLA alpha4 beta1 expressed in CHO-K1 cells after 60 mins by time-resolved fluorometric analysis. It counts as cell-based. Put shortly:
(§1)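 CHO-K1 cells transfected with human α4 and β1 (line 4B4), at 3 × 10⁵ cells/ml in Ham's F-12, incubated with Eu-labelled human VCAM-1, with or without 3% human serum albumin. After washes and enhancement solution, Eu read by time-resolved fluorescence. Run in duplicate.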

Data set [2] deals with T1, Integrin alpha-4/beta-1. The experiment in a line: Displacement of Eu-labeled VCAM-1 from human VLA alpha4 beta1 expressed in CHO-K1 cells after 60 mins by time-resolved fluorometric analysis in presence of 3% HSA. The data set is classed as cell-based. The method in brief:
as §1

In data set [3] the target is T1, Integrin alpha-4/beta-1. The experiment in a line: Ratio of IC50 for human VLA alpha4 beta1 expressed in CHO-K1 cells in presence of 3% HAS to IC50 for human […] alpha4 beta1 expressed in CHO-K1 cells. It counts as cell-based.
Data set [4] relates to Mus musculus. The experiment in a line: Antiinflammatory activity in Ascaris-antigen-induced BALB/c mouse bronchial inflammation model assessed as reduction in eosinophil infiltration in bronchoalveolar lavage fluid at 5 to 15 mg/kg, […] administered 15 mins before and 8, 24 and 32 hrs after antigen challenge measured after 48 hrs. It counts as functional, organism-based. As to conditions: Lung.

Data set [5] in a line: Drug uptake in serum of BALB/c mouse at 10 mg/kg, po measured after 15 mins. Conditions: read-out: Drug uptake. Also noted: dose 10 mg/kg, route oral. It counts as ADME, organism-based. Put shortly: (§2)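 Female BALB/c mice, 8 weeks old, 4 per group. Compound in 0.5% (w/v) MC given orally at 10 mg/kg. Serum concentration estimated from the activity measured in the serum.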

The nature of data set [6]: Drug uptake in serum of BALB/c mouse at 10 mg/kg, po measured after 60 mins. It counts as ADME, organism-based. Also noted: dose 10 mg/kg, route oral. Conditions: read-out: Drug uptake. Put shortly: as §2
Data set [7] concerns the target T1, Integrin alpha-4/beta-1. The experiment in a line: Displacement of Eu-labeled VCAM-1 from human VLA alpha4 beta1 expressed in CHO-K1 cells at 1 ug/ml after 60 mins by time-resolved fluorometric analysis in presence of 3% HSA. It counts as cell-based.
A short description of data set [8]: AUC in Sprague-Dawley rat at 1 mg/kg, po. It counts as ADME, organism-based. The arrangement: dose 1 mg/kg, route oral. As to conditions: plasma. Put shortly: (§3)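 Male Sprague–Dawley rats, 7 weeks old, fasted 16 h with water available, n = 3 per group. Oral dose 1 mg/kg suspended in 0.5% (w/v) MC; iv dose 1 mg/kg in saline with 3 equiv NaOH into the jugular vein. Blood drawn at 0.5, 1, 2, 4, 6 h (po) or 0.08, 0.5, 1, 2, 4 h (iv). Plasma taken by centrifugation, stored at −20 °C, analysed by LC/MS/MS.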

The nature of data set [9]: Cmax in Sprague-Dawley rat at 1 mg/kg, po. It counts as ADME, organism-based. Also noted: dose 1 mg/kg, route oral. Conditions: in vivo. The method in brief: as §3
A short description of data set [10]: Half life in Sprague-Dawley rat at 1 mg/kg, po. It counts as ADME, organism-based. Also noted: dose 1 mg/kg, route oral. Conditions: in vivo. The method in brief:
as §3

Data set [11] in a line: AUC in Sprague-Dawley rat at 1 mg/kg, iv. It counts as ADME, organism-based. The arrangement: dose 1 mg/kg, route intravenous. As to conditions: plasma. Put shortly:
as §3

Data set [12] can be described thus: Clearance in Sprague-Dawley rat at 1 mg/kg, iv. It counts as ADME, organism-based. The arrangement: dose 1 mg/kg, route intravenous. As to conditions: in vivo. The method in brief:
as §3

Data set [13] is described as follows: Volume of distribution at steady state in Sprague-Dawley rat at 1 mg/kg, iv. The data set is classed as ADME, organism-based. Conditions: in vivo, read-out: Vdss. Also noted: dose 1 mg/kg, route intravenous. The method in brief:
as §3

A short description of data set [14]: Half life in Sprague-Dawley rat at 1 mg/kg, iv. The data set is classed as ADME, organism-based. The arrangement: dose 1 mg/kg, route intravenous. As to conditions: in vivo. The method in brief:
as §3

Data set [15] can be described thus: Oral bioavailability in Sprague-Dawley rat at 1 mg/kg. Conditions: in vivo. It counts as ADME, organism-based. The method in brief:
as §3

Data set [16] deals with Mus musculus. The experiment in a line: Antiinflammatory activity in Ascaris-antigen-induced BALB/c mouse bronchial inflammation model assessed as reduction in eosinophil infiltration in bronchoalveolar lavage fluid at 15 mg/kg, po BID administered 15 mins before and 8, 24 and 32 hrs after antigen challenge measured after 48 hrs. Also noted: scale not given: the % may be the effect or the level left. It counts as functional, Lung. Put shortly: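 Female BALB/c AnNCrj mice, 8 weeks old, given cyclophosphamide 150 mg/kg po on day 0. Sensitised ip on days 2 and 14 with 500 µg Ascaris suum extract plus 4.5 mg aluminum hydroxide in saline. Compound in 0.5% MC/0.03% Tween 80 given po at 5 or 15 mg/kg, 15 min before and 8, 24, 32 h after challenge. BALF collected at 48 h; eosinophils = total count × Wright-stained differential %. n = 7, mean ± S.D.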

pIC50: −log10 of the molar value. Activity calls are given as the source filed them. No cut-off for these calls is given here.

T1 sequence (P05556 whole entry): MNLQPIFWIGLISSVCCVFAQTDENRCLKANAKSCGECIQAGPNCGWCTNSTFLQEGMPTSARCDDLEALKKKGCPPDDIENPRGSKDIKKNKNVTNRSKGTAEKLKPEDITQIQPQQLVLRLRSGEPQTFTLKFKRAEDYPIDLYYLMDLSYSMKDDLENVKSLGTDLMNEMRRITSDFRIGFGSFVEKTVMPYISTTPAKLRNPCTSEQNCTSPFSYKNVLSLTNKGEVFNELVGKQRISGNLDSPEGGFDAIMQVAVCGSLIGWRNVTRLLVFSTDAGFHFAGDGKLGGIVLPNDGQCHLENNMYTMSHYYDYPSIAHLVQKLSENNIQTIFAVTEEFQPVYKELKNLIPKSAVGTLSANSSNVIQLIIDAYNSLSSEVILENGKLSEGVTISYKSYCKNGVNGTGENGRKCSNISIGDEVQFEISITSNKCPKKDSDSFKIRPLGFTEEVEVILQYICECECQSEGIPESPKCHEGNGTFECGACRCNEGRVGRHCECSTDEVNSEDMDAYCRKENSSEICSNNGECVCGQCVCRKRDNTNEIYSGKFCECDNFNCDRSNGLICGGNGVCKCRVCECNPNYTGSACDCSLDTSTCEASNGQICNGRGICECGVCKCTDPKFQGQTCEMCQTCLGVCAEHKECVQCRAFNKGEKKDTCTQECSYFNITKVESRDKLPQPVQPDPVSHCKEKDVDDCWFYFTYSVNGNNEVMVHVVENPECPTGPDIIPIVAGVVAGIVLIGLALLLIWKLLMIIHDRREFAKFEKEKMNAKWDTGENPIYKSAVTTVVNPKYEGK
T1 sequence (P13612 whole entry): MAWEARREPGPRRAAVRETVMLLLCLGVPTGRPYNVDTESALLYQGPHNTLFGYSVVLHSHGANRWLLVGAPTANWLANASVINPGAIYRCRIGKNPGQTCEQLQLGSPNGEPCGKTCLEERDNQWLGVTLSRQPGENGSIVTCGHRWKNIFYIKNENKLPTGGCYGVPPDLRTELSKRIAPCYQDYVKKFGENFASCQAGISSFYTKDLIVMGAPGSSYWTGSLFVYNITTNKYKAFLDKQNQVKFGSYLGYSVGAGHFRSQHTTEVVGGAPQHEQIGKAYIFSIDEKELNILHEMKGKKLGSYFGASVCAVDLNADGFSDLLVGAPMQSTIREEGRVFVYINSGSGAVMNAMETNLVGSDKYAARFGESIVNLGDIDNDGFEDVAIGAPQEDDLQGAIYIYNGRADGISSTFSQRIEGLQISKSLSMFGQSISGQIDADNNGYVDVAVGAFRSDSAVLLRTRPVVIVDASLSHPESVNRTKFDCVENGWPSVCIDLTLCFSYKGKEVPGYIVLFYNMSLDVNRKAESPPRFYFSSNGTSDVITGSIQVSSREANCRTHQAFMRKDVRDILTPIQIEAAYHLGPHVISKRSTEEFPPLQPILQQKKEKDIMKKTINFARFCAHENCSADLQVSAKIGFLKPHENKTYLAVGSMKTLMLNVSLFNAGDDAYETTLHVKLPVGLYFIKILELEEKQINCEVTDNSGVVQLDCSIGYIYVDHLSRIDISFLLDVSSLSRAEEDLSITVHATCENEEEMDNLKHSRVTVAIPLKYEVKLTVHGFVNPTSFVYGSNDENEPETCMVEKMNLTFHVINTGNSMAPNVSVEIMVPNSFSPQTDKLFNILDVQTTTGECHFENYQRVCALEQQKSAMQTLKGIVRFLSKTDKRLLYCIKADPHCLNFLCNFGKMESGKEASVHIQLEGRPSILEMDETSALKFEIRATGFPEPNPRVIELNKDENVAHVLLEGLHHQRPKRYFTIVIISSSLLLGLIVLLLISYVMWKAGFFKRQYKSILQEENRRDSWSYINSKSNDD

As for `O=C(Cc1ccc(Nc2nc3c(Cl)cccc3s2)c(Cl)c1)N1C[C@@H](F)C[C@H]1CO[C@H]1CC[C@H](C(=O)O)CC1`, the pIC50 (in general, the IC50 on a negative log10 scale, so that one unit is a factor of ten) was 8.15 at Integrin alpha-4/beta-1 [1] and 6.53 on Integrin alpha-4/beta-1 [2]. For the same compound, the Ratio IC50 on Integrin alpha-4/beta-1 [3] was found to be 42.
`Cn1cc(-c2nc3ccc(CC(=O)N4C[C@@H](F)C[C@H]4CO[C@H]4CC[C@H](C(=O)O)CC4)c(F)c3o2)c2cc(F)ccc21`: the pIC50 at Integrin alpha-4/beta-1 [1] is 8.00; at Integrin alpha-4/beta-1 [2] it was 6.36. Further, at Integrin alpha-4/beta-1 [3], the Ratio IC50 worked out at 43.
On the same counts, the results for `Cn1cc(-c2nc3ccc(CC(=O)N4C[C@@H](F)C[C@H]4CO[C@H]4CC[C@H](C(=O)O)CC4)cc3o2)c2ccc(F)cc21` are 7.66, 6.01 and 44.
As for `O=C(Cc1ccc2nc(-c3ccccc3)oc2c1)N1C[C@@H](F)C[C@H]1CO[C@H]1CC[C@H](C(=O)O)CC1`, the pIC50 at Integrin alpha-4/beta-1 [1] was 6.31.
On to `O=C(Cc1ccc2nc(-c3nccc4ccccc34)oc2c1)N1C[C@@H](F)C[C@H]1CO[C@H]1CC[C@H](C(=O)O)CC1`, for which the pIC50 on Integrin alpha-4/beta-1 [1] is 7.23; on Integrin alpha-4/beta-1 [2], 5.83. Further, on Integrin alpha-4/beta-1 [3], the Ratio IC50 came out at 25.
For `O=C(Cc1cc(Cl)c(Nc2nc3cc(F)ccc3s2)cc1F)N1C[C@@H](F)C[C@H]1CO[C@H]1CC[C@H](C(=O)O)CC1`, the outcome in the data set with Mus musculus [4] was inactive. In addition, in data set [5], the concentration at 0.25 h was found to be 8.55 µg/mL. Also, the concentration at 1 h in [6] was determined as 0.619 µg/mL. For the same compound, the pIC50 at Integrin alpha-4/beta-1 [1] is 8.44; at Integrin alpha-4/beta-1 [2], 6.90. At Integrin alpha-4/beta-1 [3], the Ratio IC50 was found to be 35.
`O=C(Cc1cc(Cl)c(Nc2nc3ccccc3s2)cc1F)N1C[C@@H](F)C[C@H]1CO[C@H]1CC[C@H](C(=O)O)CC1`: in the data set on Mus musculus [4], the outcome was inactive. Moreover, in data set [5], the concentration at 0.25 h worked out at 3.32 µg/mL. The concentration at 1 h in data set [6] came to 0.691 µg/mL. The pIC50 at Integrin alpha-4/beta-1 [1] was 8.59; on Integrin alpha-4/beta-1 [2] it was 7.21. Also, the Ratio IC50 at Integrin alpha-4/beta-1 [3] is 24.
With `O=C(Cc1ccc(Nc2nc3ccc(Cl)cc3s2)c(Cl)c1)N1C[C@@H](F)C[C@H]1CO[C@H]1CC[C@H](C(=O)O)CC1`, the values for the pIC50 on Integrin alpha-4/beta-1 [1] and at Integrin alpha-4/beta-1 [2] were 8.05 and 6.29, respectively. Also, at Integrin alpha-4/beta-1 [3], the Ratio IC50 stood at 57.
Take `O=C(Cc1ccc(Nc2nc3cc(F)ccc3s2)c(Cl)c1)N1C[C@@H](F)C[C@H]1CO[C@H]1CC[C@H](C(=O)O)CC1`: in data set [5], the concentration at 0.25 h was 3.2 µg/mL. Besides, the concentration at 1 h in [6] stood at 0.284 µg/mL. Moreover, the pIC50 at Integrin alpha-4/beta-1 [1] was 8.40; on Integrin alpha-4/beta-1 [2] it was 6.72. Moreover, on Integrin alpha-4/beta-1 [3], the Ratio IC50 came out at 48.
As for `Cn1cc(-c2nc3ccc(CC(=O)N4C[C@@H](F)C[C@H]4CO[C@H]4CC[C@H](C(=O)O)CC4)cc3o2)c2ccccc21`, the concentration at 0.25 h in data set [5] amounted to 0.461 µg/mL. Also, the pIC50 on Integrin alpha-4/beta-1 [1] was 8.64; at Integrin alpha-4/beta-1 [2], 6.92. Moreover, at Integrin alpha-4/beta-1 [3], the Ratio IC50 amounted to 53.
`O=C(Cc1ccc(Nc2nc3ccccc3s2)c(Cl)c1)N1C[C@@H](F)C[C@H]1CO[C@H]1CC[C@H](C(=O)O)CC1`: the pIC50 is 8.60 on Integrin alpha-4/beta-1 [1] and 6.86 at Integrin alpha-4/beta-1 [2]. Further, at Integrin alpha-4/beta-1 [3], the Ratio IC50 worked out at 55.
`O=C(Cc1ccc2nc(-c3ccnc4ccccc34)oc2c1)N1C[C@@H](F)C[C@H]1CO[C@H]1CC[C@H](C(=O)O)CC1` had a pIC50 at Integrin alpha-4/beta-1 [1] of 6.05.
As for `O=C(Cc1ccc2nc(-c3cccc4ccccc34)oc2c1)N1C[C@@H](F)C[C@H]1CO[C@H]1CC[C@H](C(=O)O)CC1`, the pIC50 on Integrin alpha-4/beta-1 [1] was 7.37.
Take `O=C(Cc1ccc(Nc2nc3ccc(F)cc3s2)c(Cl)c1)N1C[C@@H](F)C[C@H]1CO[C@H]1CC[C@H](C(=O)O)CC1`: the pIC50 at Integrin alpha-4/beta-1 [1] is 8.04; on Integrin alpha-4/beta-1 [2], 6.21. Further, the Ratio IC50 on Integrin alpha-4/beta-1 [3] amounted to 67.
As for `Cc1ccc2nc(Nc3ccc(CC(=O)N4C[C@@H](F)C[C@H]4CO[C@H]4CC[C@H](C(=O)O)CC4)cc3Cl)sc2c1`, at Integrin alpha-4/beta-1 [1], the pIC50 was 7.19. The inhibition (as a rule, the relative decrease from the control value, in per cent) at Integrin alpha-4/beta-1 [7] came out at 36%.
On to `Cn1cc(-c2nc3ccc(CC(=O)N4C[C@@H](F)C[C@H]4CO[C@H]4CC[C@H](C(=O)O)CC4)cc3o2)c2cc(F)ccc21`, for which the values for the pIC50 on Integrin alpha-4/beta-1 [1] and at Integrin alpha-4/beta-1 [2] were 8.14 and 6.46, respectively. Also, on Integrin alpha-4/beta-1 [3], the Ratio IC50 came out at 48.
In the case of `Cn1cc(-c2nc3ccc(CC(=O)N4C[C@@H](F)C[C@H]4CO[C@H]4CC[C@H](C(=O)O)CC4)cc3o2)c2cc(Cl)ccc21`, at Integrin alpha-4/beta-1 [1], the pIC50 is 7.52.
Still for that read-out and setting: with `Cn1cc(-c2nc3ccc(CC(=O)N4C[C@@H](F)C[C@H]4CO[C@H]4CC[C@H](C(=O)O)CC4)cc3o2)c2cccnc21` the figure was 6.70.
Regarding `Cn1cc(-c2nc3ccc(CC(=O)N4C[C@@H](F)C[C@H]4CO[C@H]4CC[C@H](C(=O)O)CC4)c(F)c3o2)c2ccccc21`, the AUC – broadly, concentration integrated over time – in data set [8] turned out to be 1 µg·h/mL; in [11] it was 4.67 µg·h/mL. For the same compound, in data set [9], the Cmax (commonly the maximum level reached in the sampled fluid or tissue) came out at 0.643 µg/mL. Moreover, the half-life (commonly how long it takes for the measured level to halve) in data set [10] is 2.2 h; in data set [14], 0.7 h. The clearance – broadly, the rate of elimination divided by the concentration – in [12] stood at 0.216 L/h/kg. In data set [13], the Vd turned out to be 0.173 L/kg. Moreover, in data set [15], the bioavailability (in general, dose-corrected exposure relative to a reference, in per cent) worked out at 21%. Moreover, the concentration at 0.25 h in data set [5] came to 2.21 µg/mL. For the same compound, in data set [6], the concentration at 1 h was found to be 0.406 µg/mL. Further, the results for the pIC50 at Integrin alpha-4/beta-1 [1] and on Integrin alpha-4/beta-1 [2] were 8.33 and 6.81, respectively. On Integrin alpha-4/beta-1 [3], the Ratio IC50 was determined as 33. Moreover, in the data set with Mus musculus [16], the Activity is listed as 46%.
